Variants at the floor of the assay were thinned out.
B1: tRNA (parent)
chain: GUUCCGUUGGCGUAAUGGUAACGCGUCUCCCUCCUAAGGAGAAGACUGCGGGUUCGAGUCCCGUACGGAACG

Variants of: B1
Assay: yeast fitness relative to wild type (ratio to wild type); higher = fitter; tRNA-Arg(CCU), competitive growth, 37 C, YPD
Summary of the method: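 Gene amplicons from the start population and from each of six end populations were read by 100-nucleotide paired-end sequencing. Those end populations came from pooled Saccharomyces cerevisiae strains carrying tRNA-Arg(CCU) gene variants at the native locus, competed in YPD at 37°C for 24 hours. Fitness relative to wild type was worked out from changes in genotype frequencies. Genotypes needed ≥ 100 starting reads, and estimates < 0.5 were set to 0.5.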

Row | Variant | yeast fitness
1 | G12C C62G | 0.739
2 | U13A G18A A69U | 0.618
3 | U13A A43G A45G G50C C60A A69C | 0.534
4 | G12C A14G G25A G41C U54G A65G G68U A70C | 0.545
5 | G12C G41C C46U | 0.596
6 | U13A A37U | 0.63
7 | G12C G50U | 0.836
8 | G12C G50A | 0.736
9 | G12C C61U C66U A70C | ≤ 0.5
10 | U13A C24G G25A C31U | ≤ 0.5
11 | G12C C27A A37G C49U | ≤ 0.5
12 | U13A A43C A57C A70U | 0.551
13 | U13A C24A A45C | ≤ 0.5
14 | G12C C24U C55U G68C | 0.55
15 | U13A C22U C66U | 0.534
16 | U13A G18C A36G G41C G67A | ≤ 0.5
17 | G12C U47A G52C | ≤ 0.5
18 | U13A G23C A37C G38A | 0.554
19 | G12C A42U | 0.698
20 | G12C U13C A40U G58C | ≤ 0.5
21 | G12C A21C C60A | ≤ 0.5
22 | G12C A20G C34U C49G | 0.711
23 | G12C U16C U28A C60U | ≤ 0.5
24 | U13A C22A C29A G41C G50C | ≤ 0.5

Row | Variant | yeast fitness
25 | G12C C30G A37G U47G | ≤ 0.5
26 | U13A C34U A36G | ≤ 0.5
27 | U13A C24G U28A C30U C31G G41C G56A A57C | ≤ 0.5
28 | U13A C27G C34G G48C | ≤ 0.5
29 | U13A C30U C55G G58C | 0.56
30 | G12C U59G | 0.79
31 | U13A A42U A70G | 0.745
32 | G12C G38A A40G A42C | ≤ 0.5
33 | U13A A14C C22A U54C | ≤ 0.5
34 | G12C A43U | 0.892
35 | G12C A20U | 0.75
36 | G12C A20C | 0.699
37 | G12C G18C U54C | ≤ 0.5
38 | G12C U13A G38A | 0.576
39 | U13A C24U U59C G67A | ≤ 0.5
40 | G12C A14G G25A G41C G67A | ≤ 0.5
41 | U13A A15G C22G C24U G44A U53G | ≤ 0.5
42 | G12C G68A | 0.945
43 | G12C C34A G44A C46U G68A | ≤ 0.5
44 | U13A C31A G44A A57G | ≤ 0.5
45 | U13A A20G | 0.888
46 | U13A A20C | 0.715
47 | G12C C29U G58U C61U | ≤ 0.5
48 | U13A A57U | 0.681

Row | Variant | yeast fitness
49 | G12C U13G A15C A36U C55G | ≤ 0.5
50 | U13A C30A C31U A43C | 0.942
51 | G12C C22U A43C | 0.615
52 | G12C C22G G23A A37C A43C C62G G63A C66G A69G | ≤ 0.5
53 | U13A A45U | 1
54 | G12C G58C C60A A65C | ≤ 0.5
55 | G12C U13C U16A | 0.704
56 | G12C G18C | 0.55
57 | U13A C27U U64C | 0.937
58 | U13A C55A | 0.648
59 | U13A C62G A69G | 0.571
60 | G12C A20U C22G G50A | ≤ 0.5
61 | G12C C49U G52C A57C A65C | 0.53
62 | U13A C33G A37G | ≤ 0.5
63 | G12C C55U | 0.734
64 | G12C C27U | 0.805
65 | G12C A21C U26C C60A C61A | ≤ 0.5
66 | G12C C30A A42G | 0.562
67 | G12C C27U G58C A69C | 0.657
68 | G12C C29U G51A G56A G63C | 0.574
69 | G12C C22G A40C | 1.03
70 | U13A A14C C22A C31A A37G C55U A57G | ≤ 0.5
71 | G12C C22U U28A | 0.52
72 | G12C A20C C31G U64A | ≤ 0.5

Row | Variant | yeast fitness
73 | G12C C30U C33G U47G | ≤ 0.5
74 | G12C U54A | 0.701
75 | G12C U54C | 0.702
76 | U13A G23C U32G G58C C61A A65U | ≤ 0.5
77 | G12C C22U A43C G68C | 0.556
78 | G12C C33G G44C A69C | ≤ 0.5
79 | G12C C49U | 0.893
80 | G12C C49A | 0.562
81 | G12C C24G C60A | ≤ 0.5
82 | G12C U13C U16A C29G G44C C49G A57C | ≤ 0.5
83 | G12C C29G G48C | ≤ 0.5
84 | G12C U13C C22U A43C G68C | ≤ 0.5
85 | G12C A20U C22A | 0.927
86 | G12C U13C A20C C24G G39C | ≤ 0.5
87 | G12C C27U A69U | 0.599
88 | U13A A20G C24U U59C | ≤ 0.5
89 | G12C C27G A37G | ≤ 0.5
90 | U13A C34G A45C A57C | ≤ 0.5
91 | G12C C30G A37U G41A G58C | 0.581
92 | G12C A20C U32A C33G | 0.536
93 | G12C C46U C49G | 0.622
94 | G12C C62G C66U | ≤ 0.5
95 | U13A A69U | 0.984
96 | G12C C24G | 0.622

Row | Variant | yeast fitness
97 | G12C A40U G48C G63A | ≤ 0.5
98 | G12C C29G G51A G68C | ≤ 0.5
99 | U13A C66U G68C | 0.51
100 | U13A A20G G41A G51C G67C | ≤ 0.5
101 | G12C G39C G68C | ≤ 0.5
102 | U13A C22G C24A C46G C55U C61A | ≤ 0.5
103 | U13A A36G G56A | 0.679
104 | U13A A20C C34U G50C A69U | ≤ 0.5
105 | G12U G38A G52A G56C | ≤ 0.5
106 | G12C G25A C33G A37G A40C C49G G67C | ≤ 0.5
107 | G12C C55G C66U | ≤ 0.5
108 | G12C U16C C31G | ≤ 0.5
109 | G12C A20C U47A A70G | 0.755
110 | G12C A45U C61G | 0.528
111 | U13A C29G C46G | 0.583
112 | U13A C22A A42U | 0.582
113 | U13A C30G | 0.584
114 | U13A C30U | 0.802
115 | G12C C31G A65C | ≤ 0.5
116 | G12C C29A A45U G56A | ≤ 0.5
117 | G12C A21U C34U A69C | ≤ 0.5
118 | G12C G17A | 0.673
119 | U13A A14U C24G U28G C31U C66U | ≤ 0.5
120 | G12C A37G G38A A45U A70G | 0.567

Row | Variant | yeast fitness
121 | U13A C24U G51C | 0.542
122 | U13A C49U A65C | 0.624
123 | U13A A57U U64G A65G | ≤ 0.5
124 | G12C U16A C60G C61U | ≤ 0.5
125 | G12C A20C G50A C60U | 0.56
126 | G12C A20C C31G C66A | ≤ 0.5
127 | U13A A42U A57C C61U A65U | ≤ 0.5
128 | G12C U47C | 0.958
129 | G12C G41C C60G | ≤ 0.5
130 | G12C A20C C27G A45G C66A | ≤ 0.5
131 | G12C A36C | 0.518
132 | U13A C27A A36G A42C | ≤ 0.5
133 | U13A A14C U19C U32A G63C | 0.64
134 | G12C G67C | 0.825
135 | G12C G67A | 0.771
136 | U13A C29G A43G G67A | ≤ 0.5
137 | G12C A69C | 0.806
138 | G12C U26A U35A | ≤ 0.5
139 | G12C A37C A40U C46U G63A | ≤ 0.5
140 | U13A C29U C31U G50C | 0.508
141 | G12C A15C U19A C34U C49A A65U | ≤ 0.5
142 | U13A C27U C31U | 0.673
143 | G12C A15U C24A C61U | ≤ 0.5
144 | U13A C34G G50A C60G C61U | ≤ 0.5

Row | Variant | yeast fitness
145 | U13A A40G A42G A57C C66U | 0.522
146 | U13A C31G C46G A69C | ≤ 0.5
147 | G12C A43C C61G | ≤ 0.5
148 | U13A C27U A69U | 0.864
149 | G12C C33A A42G | 0.733
150 | G12C C34U C49U A57G | ≤ 0.5
151 | G12C A20U C33U | 0.555
152 | G12C G18C G50C | ≤ 0.5
153 | U13A C62G C66A | ≤ 0.5
154 | G12C C29A | 0.684
155 | G12C C29U | 0.85
156 | G12C U19A C27G | 0.692
157 | U13A G23C C49A U64G | ≤ 0.5
158 | G12C A43G G63A | 0.556
159 | G12C C31G C49G C55G A69U | 0.527
160 | G12C A15U C24A U54A C62U A65G G68A | ≤ 0.5
161 | U13A A43U G50A U54G G68C | ≤ 0.5
162 | U13A C31U C46A | 0.665
163 | U13A A45G A65C | 0.656
164 | U13A G23A A36C G38A C61G | ≤ 0.5
165 | G12C C24G A40G | ≤ 0.5
166 | U13A A20C A40U | ≤ 0.5
167 | U13A C24A A45U G50A G56A | ≤ 0.5
